Data on 13 compounds can be found in ChEMBL document CHEMBL5143539, “Synthesis and evaluation of dual-action kanglemycin-fluoroquinolone hybrid antibiotics” (Bioorg Med Chem Lett, 2022).

Molecules are shown by their SMILES. Values after ≈ are worked out from the molar mass of the structure shown.

For data set [1], the system named is Staphylococcus aureus. Nature of the data set: Antibacterial activity against rifampicin resistant Staphylococcus aureus harboring RpoBH481Y mutant assessed as inhibition of bacterial growth. The data set is classed as functional.
Data set [2] concerns Staphylococcus aureus. Kind of data set: Antibacterial activity against wild type Staphylococcus aureus assessed as inhibition of bacterial growth. The data set is classed as functional.
Data set [3] concerns Staphylococcus aureus. Nature of the data set: Antibacterial activity against ciprofloxacin resistant Staphylococcus aureus harboring ParCS80F and GyrAS84L double mutant assessed as inhibition of bacterial growth. The data set is classed as functional.
For data set [4], the system named is Staphylococcus aureus. Kind of data set: Antibacterial activity against Staphylococcus aureus harboring RpoBH481Y/ParCS80F/GyrAS84L triple mutant assessed as inhibition of bacterial growth. It is filed as functional.
Data set [5] concerns Escherichia coli. Nature of the data set: Antibacterial activity against Escherichia coli assessed as inhibition of bacterial growth. It is filed as functional. In short, it runs like this: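 Run in duplicate, with the same result obtained in each trial.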
In data set [6] the test system is HEK293. Nature of the data set: Cytotoxicity against HEK293 cells. It is filed as toxicity, cell-based, Homo sapiens.

In the case of `CC(=O)O[C@H]1[C@H](C)[C@H](O)[C@H](C)[C@@H](O)[C@@H](C(C)OC(=O)C(C)(C)CC(=O)O)/C=C/C=C(/C)C(=O)Nc2c3oc4cc(NCCCN5CCN(c6cc7c(cc6F)c(=O)c(C(=O)O)cn7C6CC6)CC5)cc(O)c4nc-3c3c4c(c(C)c(O)c3c2=O)O[C@](C)(O/C=C/[C@H](O[C@H]2C[C@@H]3OCO[C@@H]3[C@@H](C)O2)[C@H]1C)C4=O` (stereo partly drawn), the MIC (commonly the lowest concentration found to suppress growth) in data set [1] was 8 µg/mL (≈ 5.43 µM); in data set [2], 4 µg/mL (≈ 2.71 µM); in data set [3] it was 4 µg/mL (≈ 2.71 µM); in data set [4], over 64 µg/mL; in data set [5], 16 µg/mL (≈ 10.9 µM). Further, the IC50 (usually the concentration at which inhibition is half-maximal) in data set [6] is 44 µg/mL (≈ 29.9 µM).

For `COc1c(N2CCCC(N(C)c3cc(O)c4nc5c6c7c8c(C)c(O)c6c(=O)c(c-5oc4c3)NC(=O)/C(C)=C\C=C\[C@H](C(C)OC(=O)C(C)(C)CC(=O)O)[C@H](O)[C@@H](C)[C@@H](O)[C@@H](C)[C@H](OC(C)=O)[C@H](C)[C@@H](O[C@H]3C[C@@H]4OCO[C@@H]4[C@@H](C)O3)/C=C/O[C@@](C)(O8)C7=O)C2)c(F)cc2c(=O)c(C(=O)O)cn(C3CC3)c12` (stereo partly drawn), the MIC in data set [1] was 16 µg/mL (≈ 10.9 µM); in data set [2], 8 µg/mL (≈ 5.43 µM); in data set [3] it was 16 µg/mL (≈ 10.9 µM); in data set [4], over 64 µg/mL; in data set [5], 64 µg/mL (≈ 43.4 µM). For the same compound, the half-maximal inhibitory concentration (IC50) in data set [6] came to 36 µg/mL (≈ 24.4 µM).

With `COc1c(N2C[C@@H]3CCCN(C(=O)CC(C)(C)C(=O)OC(C)[C@H]4/C=C/C=C(/C)C(=O)NC5=CC(=O)c6c(c(O)c(C)c7c6C(=O)[C@@](C)(O/C=C/[C@H](O[C@H]6C[C@@H]8OCO[C@@H]8[C@@H](C)O6)[C@@H](C)[C@@H](OC(C)=O)[C@H](C)[C@H](O)[C@H](C)[C@H]4O)O7)C5=O)[C@@H]3C2)c(F)cc2c(=O)c(C(=O)O)cn(C3CC3)c12` (stereo partly drawn), the minimal inhibitory concentration (MIC) in data set [1] was over 64 µg/mL; in data set [2] it was 32 µg/mL (≈ 23.4 µM); in data set [3], 32 µg/mL (≈ 23.4 µM); in data set [4], over 64 µg/mL; in data set [5], over 64 µg/mL. Also, the 50% inhibitory concentration (IC50) in data set [6] stood at 28 µg/mL (≈ 20.5 µM).

On to `CC(=O)O[C@H]1[C@H](C)[C@H](O)[C@H](C)[C@@H](O)[C@@H](C(C)OC(=O)C(C)(C)CC(=O)O)/C=C/C=C(/C)C(=O)Nc2c3oc4cc(NCCCCCCCCC(=O)N5Cc6cc(-c7ccc8c(=O)c(C(=O)O)cn(C9CC9)c8c7OC(F)F)ccc6[C@H]5C)cc(O)c4nc-3c3c4c(c(C)c(O)c3c2=O)O[C@](C)(O/C=C/[C@H](O[C@H]2C[C@@H]3OCO[C@@H]3[C@@H](C)O2)[C@H]1C)C4=O` (stereo partly drawn), for which the MIC is 8 µg/mL (≈ 4.8 µM) in data set [1]; 4 µg/mL (≈ 2.4 µM) in data set [2]; 4 µg/mL (≈ 2.4 µM) in data set [3]; over 64 µg/mL in data set [4]; over 64 µg/mL in data set [5]. This compound also registered an IC50 in data set [6] of over 64 µg/mL.

As for `CC(=O)O[C@H]1[C@H](C)[C@H](O)[C@H](C)[C@@H](O)[C@@H](C(C)OC(=O)C(C)(C)CC(=O)O)/C=C/C=C(/C)C(=O)Nc2c3oc4cc(NCCCCCC(=O)N5Cc6cc(-c7ccc8c(=O)c(C(=O)O)cn(C9CC9)c8c7OC(F)F)ccc6[C@H]5C)cc(O)c4nc-3c3c4c(c(C)c(O)c3c2=O)O[C@](C)(O/C=C/[C@H](O[C@H]2C[C@@H]3OCO[C@@H]3[C@@H](C)O2)[C@H]1C)C4=O` (stereo partly drawn), the minimal inhibitory concentration (MIC) in data set [1] is 4 µg/mL (≈ 2.46 µM); in data set [2] it was 1 µg/mL (≈ 0.615 µM); in data set [3] it was 2 µg/mL (≈ 1.23 µM); in data set [4] it was over 64 µg/mL; in data set [5], over 64 µg/mL. The compound further showed an IC50 in data set [6] of over 64 µg/mL.

Take `COc1c(N2CCCC(N(C)CCCNc3cc(O)c4nc5c6c7c8c(C)c(O)c6c(=O)c(c-5oc4c3)NC(=O)/C(C)=C\C=C\[C@H](C(C)OC(=O)C(C)(C)CC(=O)O)[C@H](O)[C@@H](C)[C@@H](O)[C@@H](C)[C@H](OC(C)=O)[C@H](C)[C@@H](O[C@H]3C[C@@H]4OCO[C@@H]4[C@@H](C)O3)/C=C/O[C@@](C)(O8)C7=O)C2)c(F)cc2c(=O)c(C(=O)O)cn(C3CC3)c12` (stereo partly drawn): the MIC was 16 µg/mL (≈ 10.4 µM) in data set [1]; 8 µg/mL (≈ 5.22 µM) in data set [2]; 8 µg/mL (≈ 5.22 µM) in data set [3]; over 64 µg/mL in data set [4]; over 64 µg/mL in data set [5]. Moreover, the IC50 in data set [6] was over 64 µg/mL.

Regarding `CC(=O)O[C@H]1[C@H](C)[C@H](O)[C@H](C)[C@@H](O)[C@@H](C(C)OC(=O)C(C)(C)CC(=O)O)/C=C/C=C(/C)C(=O)Nc2c3oc4cc(N5CCN(c6cc7c(cc6F)c(=O)c(C(=O)O)cn7C6CC6)CC5)cc(O)c4nc-3c3c4c(c(C)c(O)c3c2=O)O[C@](C)(O/C=C/[C@H](O[C@H]2C[C@@H]3OCO[C@@H]3[C@@H](C)O2)[C@H]1C)C4=O` (stereo partly drawn), the minimum inhibitory concentration (MIC) in data set [1] was 32 µg/mL (≈ 22.6 µM); in data set [2], 0.5 µg/mL (≈ 0.353 µM); in data set [3], 0.5 µg/mL (≈ 0.353 µM); in data set [4] it was over 64 µg/mL; in data set [5], 8 µg/mL (≈ 5.65 µM). The compound further gave an IC50 in data set [6] of over 64 µg/mL.

For `COc1c(N2C[C@@H]3CCCN(CCCNc4cc(O)c5nc6c7c8c9c(C)c(O)c7c(=O)c(c-6oc5c4)NC(=O)/C(C)=C\C=C\[C@H](C(C)OC(=O)C(C)(C)CC(=O)O)[C@H](O)[C@@H](C)[C@@H](O)[C@@H](C)[C@H](OC(C)=O)[C@H](C)[C@@H](O[C@H]4C[C@@H]5OCO[C@@H]5[C@@H](C)O4)/C=C/O[C@@](C)(O9)C8=O)[C@@H]3C2)c(F)cc2c(=O)c(C(=O)O)cn(C3CC3)c12` (stereo partly drawn), the MIC is 16 µg/mL (≈ 10.4 µM) in data set [1]; 1 µg/mL (≈ 0.648 µM) in data set [2]; 1 µg/mL (≈ 0.648 µM) in data set [3]; over 64 µg/mL in data set [4]; over 64 µg/mL in data set [5]. The IC50 in data set [6] was found to be 38 µg/mL (≈ 24.6 µM).

For `CC(=O)O[C@H]1[C@H](C)[C@H](O)[C@H](C)[C@@H](O)[C@@H](C(C)OC(=O)C(C)(C)CC(=O)O)/C=C/C=C(/C)C(=O)Nc2c3oc4cc(NCCCNC5(c6c(F)cc7c(=O)c(C(=O)O)cn8c7c6OC[C@@H]8C)CC5)cc(O)c4nc-3c3c4c(c(C)c(O)c3c2=O)O[C@](C)(O/C=C/[C@H](O[C@H]2C[C@@H]3OCO[C@@H]3[C@@H](C)O2)[C@H]1C)C4=O` (stereo partly drawn), the MIC was over 64 µg/mL in data set [1]; 4 µg/mL (≈ 2.74 µM) in data set [2]; 4 µg/mL (≈ 2.74 µM) in data set [3]; over 64 µg/mL in data set [4]; 64 µg/mL (≈ 43.8 µM) in data set [5]. In data set [6], this compound registered an IC50 of over 64 µg/mL.

With `COc1c(N2C[C@@H]3CCCN(c4cc(O)c5nc6c7c8c9c(C)c(O)c7c(=O)c(c-6oc5c4)NC(=O)/C(C)=C\C=C\[C@H](C(C)OC(=O)C(C)(C)CC(=O)O)[C@H](O)[C@@H](C)[C@@H](O)[C@@H](C)[C@H](OC(C)=O)[C@H](C)[C@@H](O[C@H]4C[C@@H]5OCO[C@@H]5[C@@H](C)O4)/C=C/O[C@@](C)(O9)C8=O)[C@@H]3C2)c(F)cc2c(=O)c(C(=O)O)cn(C3CC3)c12` (stereo partly drawn), the MIC in data set [1] is 8 µg/mL (≈ 5.38 µM); in data set [2], 0.5 µg/mL (≈ 0.336 µM); in data set [3] it was 0.5 µg/mL (≈ 0.336 µM); in data set [4], over 64 µg/mL; in data set [5] it was 32 µg/mL (≈ 21.5 µM). Further, the IC50 in data set [6] was over 64 µg/mL.

For `CC(=O)O[C@H]1[C@H](C)[C@H](O)[C@H](C)[C@@H](O)[C@@H](C(C)OC(=O)C(C)(C)CC(=O)O)/C=C/C=C(/C)C(=O)Nc2c3oc4cc(NC5(c6c(F)cc7c(=O)c(C(=O)O)cn8c7c6OC[C@@H]8C)CC5)cc(O)c4nc-3c3c4c(c(C)c(O)c3c2=O)O[C@](C)(O/C=C/[C@H](O[C@H]2C[C@@H]3OCO[C@@H]3[C@@H](C)O2)[C@H]1C)C4=O` (stereo partly drawn), the MIC in data set [1] is 32 µg/mL (≈ 22.8 µM); in data set [2], 8 µg/mL (≈ 5.7 µM); in data set [3], 8 µg/mL (≈ 5.7 µM); in data set [4], over 64 µg/mL; in data set [5], 4 µg/mL (≈ 2.85 µM). In data set [6], this compound yielded an IC50 of over 64 µg/mL.

Turning to `CC(=O)O[C@H]1[C@H](C)[C@H](O)[C@H](C)[C@@H](O)[C@@H](C(C)OC(=O)C(C)(C)CC(=O)N[C@@H]2CCCCN(c3c(F)cc4c(=O)c(C(=O)O)cn(C5CC5)c4c3Cl)C2)/C=C/C=C(/C)C(=O)NC2=CC(=O)c3c(c(O)c(C)c4c3C(=O)[C@@](C)(O/C=C/[C@H](O[C@H]3C[C@@H]5OCO[C@@H]5[C@@H](C)O3)[C@H]1C)O4)C2=O` (stereo partly drawn), the MIC in data set [1] is 16 µg/mL (≈ 11.8 µM); in data set [2], 16 µg/mL (≈ 11.8 µM); in data set [3], 16 µg/mL (≈ 11.8 µM); in data set [4] it was over 64 µg/mL; in data set [5], over 64 µg/mL. The compound further yielded an IC50 in data set [6] of over 64 µg/mL.

Take `CO/N=C1\CN(c2nc3c(cc2F)c(=O)c(C(=O)O)cn3C2CC2)CC1CNC(=O)CC(C)(C)C(=O)OC(C)[C@H]1/C=C/C=C(/C)C(=O)NC2=CC(=O)c3c(c(O)c(C)c4c3C(=O)[C@@](C)(O/C=C/[C@H](O[C@H]3C[C@@H]5OCO[C@@H]5[C@@H](C)O3)[C@@H](C)[C@@H](OC(C)=O)[C@H](C)[C@H](O)[C@H](C)[C@H]1O)O4)C2=O` (stereo partly drawn): the MIC is over 64 µg/mL in data set [1]; 16 µg/mL (≈ 11.8 µM) in data set [2]; 8 µg/mL (≈ 5.91 µM) in data set [3]; over 64 µg/mL in data set [4]; over 64 µg/mL in data set [5]. In data set [6], this compound displayed an IC50 of over 64 µg/mL.
